Measured values taken from ChEMBL document CHEMBL1221271, “6-Alkylquinolone-3-carboxylic acid tethered to macrolides synthesis and antimicrobial profile” (2010).
In brackets after ≈: the same amount, converted by molar mass.

Columns and labels:
Type in all cases: functional
Staphylococcus aureus [1] = experiment: Antimicrobial activity against macrolide, licosamide streptogramin-resistant Staphylococcus aureus 90265/97 by broth microdilution method
Summary of the method: (§1)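 MIC determined by the standard broth microdilution method; values reported in mg/L. Reference macrolide antibiotics were tested alongside as comparators.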

Staphylococcus aureus [2] = experiment: Antimicrobial activity against Staphylococcus aureus ATCC 13709 by broth microdilution method; summary of the method: as §1
Streptococcus pneumoniae [3] = experiment: Antimicrobial activity against Streptococcus pneumoniae SP030 by broth microdilution method
Summary of the method: (§2)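 Standard broth microdilution assay. Read-out is the minimum inhibitory concentration, reported in mg/L.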

Streptococcus pyogenes [4] = experiment: Antimicrobial activity against Streptococcus pyogenes 3565 by broth microdilution method; summary of the method: as §2
Streptococcus pneumoniae [5] = experiment: Antimicrobial activity against Streptococcus pneumoniae 134 GR-M by broth microdilution method; summary of the method: as §2
Streptococcus pyogenes [6] = experiment: Antimicrobial activity against Streptococcus pyogenes Finland 2 by broth microdilution method; summary of the method: as §1
Streptococcus pneumoniae [7] = experiment: Antimicrobial activity against Streptococcus pneumoniae 58 spain by broth microdilution method; summary of the method: as §2
Streptococcus pyogenes [8] = experiment: Antimicrobial activity against Streptococcus pyogenes 166 GR-Micro by broth microdilution method; summary of the method: as §2
Haemophilus influenzae = experiment: Antimicrobial activity against Haemophilus influenzae ATCC 49247 by broth microdilution method; summary of the method: as §2
Staphylococcus aureus [9] = experiment: Antimicrobial activity against efflux-mediated macrolide-resistant Staphylococcus aureus PK1 by broth microdilution method; summary of the method: as §1
Streptococcus pyogenes [10] = experiment: Antimicrobial activity against macrolide-resistant Streptococcus pyogenes Finland 2 by broth microdilution method; summary of the method: as §1

Structure (SMILES) | MIC (Staphylococcus aureus [1]) [µg/mL] | MIC (Staphylococcus aureus [2]) [µg/mL] | MIC (Streptococcus pneumoniae [3]) [µg/mL] | MIC (Streptococcus pyogenes [4]) [µg/mL] | MIC (Streptococcus pneumoniae [5]) [µg/mL] | MIC (Streptococcus pyogenes [6]) [µg/mL] | MIC (Streptococcus pneumoniae [7]) [µg/mL] | MIC (Streptococcus pyogenes [8]) [µg/mL] | MIC (Haemophilus influenzae) [µg/mL] | MIC (Staphylococcus aureus [9]) [µg/mL] | MIC (Streptococcus pyogenes [10]) [µg/mL]
CCn1cc(C(=O)O)c(=O)c2cc(C#CCOCCCCCC(=O)O)ccc21 | > 64 | > 64 | > 64 | > 64 | > 64 | > 64 | > 64 | > 64 | > 64 | > 64 | 
CCOC(=O)CCCCCOCC#Cc1ccc2c(c1)c(=O)c(C(=O)OCC)cn2CC | > 64 | > 64 | 16 (≈ 36.2 µM) | 8 (≈ 18.1 µM) | 64 (≈ 145 µM) | > 64 | 64 (≈ 145 µM) | > 64 | > 64 | > 64 | > 64
CC[C@H]1OC(=O)[C@H](C)[C@@H](O[C@H]2C[C@@](C)(OC)[C@@H](OC(=O)CCCCCOCCCc3ccc4c(c3)c(=O)c(C(=O)O)cn4CC)[C@H](C)O2)[C@H](C)[C@@H](O[C@@H]2O[C@H](C)C[C@H](N(C)C)[C@H]2O)[C@](C)(OC)C[C@@H](C)C(=O)[C@H](C)[C@@H](O)[C@]1(C)O | 4 (≈ 3.57 µM) | 2 (≈ 1.79 µM) | < 0.125 | < 0.125 | 1 (≈ 0.893 µM) | < 0.125 | < 0.125 | < 0.125 | 8 (≈ 7.15 µM) | 2 (≈ 1.79 µM) | 
CC[C@H]1OC(=O)[C@H](C)[C@@H](O[C@H]2C[C@@](C)(OC)[C@@H](OC(=O)CCCCOCC#Cc3ccc4c(c3)c(=O)c(C(=O)O)cn4CC)[C@H](C)O2)[C@H](C)[C@@H](O[C@@H]2O[C@H](C)C[C@H](N(C)C)[C@H]2O)[C@](C)(O)C[C@@H](C)CN(C)[C@H](C)[C@@H](O)[C@]1(C)O | 4 (≈ 3.63 µM) | 0.5 (≈ 0.454 µM) | < 0.125 | < 0.125 | 0.5 (≈ 0.454 µM) | < 0.125 | < 0.125 | 1 (≈ 0.907 µM) | 1 (≈ 0.907 µM) | 0.5 (≈ 0.454 µM) | 
CC[C@H]1OC(=O)[C@H](C)[C@@H](O[C@H]2C[C@@](C)(OC)[C@@H](OC(=O)CCCCCOCCCc3ccc4c(c3)c(=O)c(C(=O)O)cn4CC)[C@H](C)O2)[C@H](C)[C@@H](O[C@@H]2O[C@H](C)C[C@H](N(C)C)[C@H]2O)[C@](C)(O)C[C@@H](C)CN(C)[C@H](C)[C@@H](OC)[C@]1(C)O | 2 (≈ 1.76 µM) | 1 (≈ 0.881 µM) | < 0.125 | < 0.125 | 0.5 (≈ 0.441 µM) | < 0.125 | < 0.125 | 0.5 (≈ 0.441 µM) | 1 (≈ 0.881 µM) | 1 (≈ 0.881 µM) | 
CC[C@H]1OC(=O)[C@H](C)C(=O)[C@H](C)[C@@H](O[C@@H]2O[C@H](C)C[C@H](N(C)C)[C@H]2O)[C@](C)(OC)C[C@@H](C)C(=O)[C@H](C)[C@H]2N(CCCCn3cnc(-c4cccnc4)c3)C(=O)O[C@]12C [TELITHROMYCIN] | < 0.125 | 0.25 (≈ 0.308 µM) | < 0.125 | < 0.125 | 0.25 (≈ 0.308 µM) | 0.5 (≈ 0.616 µM) | 0.25 (≈ 0.308 µM) | 16 (≈ 19.7 µM) | 1 (≈ 1.23 µM) | 0.125 (≈ 0.154 µM) | 0.5 (≈ 0.616 µM)
CC[C@H]1OC(=O)[C@H](C)[C@@H](O[C@H]2C[C@@](C)(OC)[C@@H](O)[C@H](C)O2)[C@H](C)[C@@H](O[C@@H]2O[C@H](C)C[C@H](N(C)C)[C@H]2O)[C@](C)(O)C[C@@H](C)CN(C)[C@H](C)[C@@H](O)[C@]1(C)O [AZITHROMYCIN] | > 64 | 0.5 (≈ 0.668 µM) | < 0.125 | < 0.125 | > 64 | 16 (≈ 21.4 µM) | > 64 | > 64 | 1 (≈ 1.34 µM) | > 64 | 16 (≈ 21.4 µM)
CC[C@H]1OC(=O)[C@H](C)[C@@H](O[C@H]2C[C@@](C)(OC)[C@@H](OC(=O)CCCCCOCCCc3ccc4c(c3)c(=O)c(C(=O)O)cn4CC)[C@H](C)O2)[C@H](C)[C@@H](O[C@@H]2O[C@H](C)C[C@H](N(C)C)[C@H]2O)[C@](C)(O)C[C@@H](C)CN(C)[C@H](C)[C@@H](O)[C@]1(C)O | 0.25 (≈ 0.223 µM) | 0.25 (≈ 0.223 µM) | < 0.125 | < 0.125 | < 0.125 | < 0.125 | < 0.125 | < 0.125 | 0.5 (≈ 0.446 µM) | 0.25 (≈ 0.223 µM) | 
CCOC(=O)CCCCOCC#Cc1ccc2c(c1)c(=O)c(C(=O)OCC)cn2CC | > 64 | > 64 | > 64 | > 64 | > 64 | > 64 | > 64 | > 64 | > 64 | > 64 | 
CC[C@H]1OC(=O)[C@H](C)[C@@H](O[C@H]2C[C@@](C)(OC)[C@@H](OC(=O)CCCCOCCCc3ccc4c(c3)c(=O)c(C(=O)O)cn4CC)[C@H](C)O2)[C@H](C)[C@@H](O[C@@H]2O[C@H](C)C[C@H](N(C)C)[C@H]2O)[C@](C)(O)C[C@@H](C)CN(C)[C@H](C)[C@@H](O)[C@]1(C)O | 4 (≈ 3.62 µM) | 0.5 (≈ 0.452 µM) | < 0.125 | < 0.125 | 0.25 (≈ 0.226 µM) | < 0.125 | < 0.125 | 0.25 (≈ 0.226 µM) | 2 (≈ 1.81 µM) | 0.5 (≈ 0.452 µM) | 
CCn1cc(C(=O)O)c(=O)c2cc(C#CCOCCCCC(=O)O)ccc21 | > 64 | > 64 | 1 (≈ 2.69 µM) | 1 (≈ 2.69 µM) | > 64 | 16 (≈ 43.1 µM) | 2 (≈ 5.39 µM) | > 64 | > 64 | > 64 | 16 (≈ 43.1 µM)
CC[C@H]1OC(=O)[C@H](C)[C@@H](O[C@H]2C[C@@](C)(OC)[C@@H](O)[C@H](C)O2)[C@H](C)[C@@H](O[C@@H]2O[C@H](C)C[C@H](N(C)C)[C@H]2O)[C@](C)(OC)C[C@@H](C)C(=O)[C@H](C)[C@@H](O)[C@]1(C)O [CLARITHROMYCIN] | > 64 | ≤ 0.125 | ≤ 0.125 | ≤ 0.125 | > 64 | 4 (≈ 5.35 µM) | > 64 | > 64 | 8 (≈ 10.7 µM) | 32 (≈ 42.8 µM) | 4 (≈ 5.35 µM)
CC[C@H]1OC(=O)[C@H](C)[C@@H](O[C@H]2C[C@@](C)(OC)[C@@H](OC(=O)CCCCCOCC#Cc3ccc4c(c3)c(=O)c(C(=O)O)cn4CC)[C@H](C)O2)[C@H](C)[C@@H](O[C@@H]2O[C@H](C)C[C@H](N(C)C)[C@H]2O)[C@](C)(OC)C[C@@H](C)C(=O)[C@H](C)[C@@H](O)[C@]1(C)O | 8 (≈ 7.17 µM) | 2 (≈ 1.79 µM) | < 0.125 | < 0.125 | 4 (≈ 3.59 µM) | < 0.125 | < 0.125 | 2 (≈ 1.79 µM) | 16 (≈ 14.3 µM) | 2 (≈ 1.79 µM) | 
